Experiments:
[1] = test system: Human immunodeficiency virus 1; test: Selectivity ratio of EC50 for raltegravir resistant HIV1 harboring integrase G140S/Q148H double mutant infected in human MT4 cells to EC50 for wild type HIV1 3B infected in human MT4 cells; format: functional
Summary of the method: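 MT-4 cells were infected with 100–300 CCID₅₀ of virus stock (titrated in MT-4 cells) in the presence of 5-fold serial drug dilutions. EC₅₀ is the concentration giving 50% protection against virus-induced cytopathic effect, read by MTT reduction (MT-4/MTT assay). The value is the fold-change in EC₅₀ for each mutant strain relative to the wild-type HIV-1 strain.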

[2] = Cytotoxicity against human HepG2 cells assessed as reduction in nuclear size at 1 uM after 72 hrs by fluorescent image analysis relative to untreated control; format: cell-based; conditions: read-out: INH
Summary of the method: (§1)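 Contract in vitro cytotoxicity panel covering cell number, intracellular free calcium, nuclear size, membrane permeability and mitochondrial membrane potential. Compounds tested at 1.0, 30.0 and 100.0 µM; values are percentage change versus untreated control, and IC50 where derived.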

[3] = test system: HepG2; test: Cytotoxicity against human HepG2 cells assessed as increase in membrane permeability at 1 uM after 72 hrs by fluorescent image analysis relative to untreated control; format: cell-based; conditions: hepg2, 72 h
[4] = target: CYP2C9 (Homo sapiens, UniProt P11712); test: Inhibition of human recombinant CYP2C9 using MFC as substrate at 10 uM incubated for 40 mins by fluorimetry relative to control; format: ADME; conditions: recombinant CYP2C9, probe MFC
Sequence of CYP2C9 (P11712 whole entry, canonical isoform): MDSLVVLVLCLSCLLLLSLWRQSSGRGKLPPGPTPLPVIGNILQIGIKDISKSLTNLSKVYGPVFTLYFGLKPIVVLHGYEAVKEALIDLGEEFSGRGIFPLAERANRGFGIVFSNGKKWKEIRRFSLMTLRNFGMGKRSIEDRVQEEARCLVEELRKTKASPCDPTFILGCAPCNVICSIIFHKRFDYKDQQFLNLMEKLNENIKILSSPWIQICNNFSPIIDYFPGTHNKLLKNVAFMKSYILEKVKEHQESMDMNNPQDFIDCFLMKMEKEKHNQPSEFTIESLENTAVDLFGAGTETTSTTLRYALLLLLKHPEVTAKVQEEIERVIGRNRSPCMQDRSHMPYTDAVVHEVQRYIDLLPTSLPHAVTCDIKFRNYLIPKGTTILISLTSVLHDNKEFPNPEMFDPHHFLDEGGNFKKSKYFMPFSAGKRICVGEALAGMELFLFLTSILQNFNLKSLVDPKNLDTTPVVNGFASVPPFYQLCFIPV
Summary of the method: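 Recombinant CYP isoforms, each with its fluorogenic substrate: CYP1A2 and CYP2C19 with CEC, CYP2C9 and CYP2D6 with MFC, CYP3A4 with BFC. Read as percentage inhibition of control, standard contract assays.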

[5] = Cytotoxicity against human HepG2 cells assessed as reduction in nuclear size at 100 uM after 72 hrs by fluorescent image analysis relative to untreated control; format: cell-based; conditions: read-out: INH; summary of the method: as §1
[6] = target: T1, hERG (KCNH2) (Homo sapiens, UniProt Q12809); test: in vitro; conditions: CHO-K1 cells expressing human ERG
T1 sequence (Q12809 whole entry): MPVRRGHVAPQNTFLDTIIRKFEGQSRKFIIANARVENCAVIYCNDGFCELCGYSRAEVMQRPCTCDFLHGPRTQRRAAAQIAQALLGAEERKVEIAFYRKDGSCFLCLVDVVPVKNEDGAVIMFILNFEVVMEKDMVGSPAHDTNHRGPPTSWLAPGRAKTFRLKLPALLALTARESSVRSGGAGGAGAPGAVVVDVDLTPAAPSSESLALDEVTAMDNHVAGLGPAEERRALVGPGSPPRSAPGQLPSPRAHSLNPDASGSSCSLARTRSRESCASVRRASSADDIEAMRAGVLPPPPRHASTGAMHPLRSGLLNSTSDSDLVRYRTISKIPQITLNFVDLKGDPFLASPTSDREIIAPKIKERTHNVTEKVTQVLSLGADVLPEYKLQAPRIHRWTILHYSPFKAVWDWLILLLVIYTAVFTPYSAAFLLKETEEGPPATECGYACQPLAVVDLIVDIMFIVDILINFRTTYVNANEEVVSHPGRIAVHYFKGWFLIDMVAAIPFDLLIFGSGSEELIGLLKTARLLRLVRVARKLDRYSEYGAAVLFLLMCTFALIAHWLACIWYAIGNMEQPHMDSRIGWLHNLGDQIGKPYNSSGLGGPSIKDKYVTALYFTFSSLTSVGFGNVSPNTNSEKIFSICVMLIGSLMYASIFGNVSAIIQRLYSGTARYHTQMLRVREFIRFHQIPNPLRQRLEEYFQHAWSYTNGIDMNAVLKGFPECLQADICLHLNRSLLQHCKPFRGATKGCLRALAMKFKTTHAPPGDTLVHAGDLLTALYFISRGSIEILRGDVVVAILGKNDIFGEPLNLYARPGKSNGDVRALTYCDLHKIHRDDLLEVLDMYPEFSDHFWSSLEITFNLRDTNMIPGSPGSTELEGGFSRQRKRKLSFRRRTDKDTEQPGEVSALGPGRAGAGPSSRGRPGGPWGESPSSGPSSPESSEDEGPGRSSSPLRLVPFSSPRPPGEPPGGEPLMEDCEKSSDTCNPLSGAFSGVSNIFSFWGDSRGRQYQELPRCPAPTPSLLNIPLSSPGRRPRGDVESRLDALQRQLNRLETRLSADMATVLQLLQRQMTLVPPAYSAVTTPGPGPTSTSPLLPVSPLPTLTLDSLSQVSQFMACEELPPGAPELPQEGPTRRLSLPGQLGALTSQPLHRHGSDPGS

[7] = Partition coefficient , log D of the compound in n-octanol/PBS at pH 7.4; format: physicochemical
Summary of the method: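 Log D measured by n-octanol/PBS partition at pH 7.4, in a standard contract assay.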

[8] = Cytotoxicity against human HepG2 cells assessed as reduction in mitochondrial membrane potential at 100 uM after 72 hrs by fluorescent image analysis relative to untreated control; format: cell-based; conditions: read-out: INH; summary of the method: as §1
[9] = test system: HepG2; test: Cytotoxicity against human HepG2 cells assessed as increase in intracellular free calcium level at 100 uM after 72 hrs by fluorescent image analysis relative to untreated control; format: cell-based; conditions: hepg2, 72 h; summary of the method: as §1
[10] = Cytotoxicity against human HepG2 cells assessed as reduction in nuclear size at 30 uM after 72 hrs by fluorescent image analysis relative to untreated control; format: cell-based; conditions: read-out: INH; summary of the method: as §1
[11] = test system: HepG2; test: Cytotoxicity against human HepG2 cells assessed as increase in intracellular free calcium level at 1 uM after 72 hrs by fluorescent image analysis relative to untreated control; format: cell-based; conditions: hepg2, 72 h; summary of the method: as §1
[12] = test system: MDCK-II; test: Inhibition of human P-gp expressed in MDCK2-MDR1 cells assessed as reduction in calcien-AM efflux at 100 uM incubated for 20 mins by fluorimetry relative to control; format: cell-based
Summary of the method: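 P-gp efflux inhibition in MDR1-MDCKII cells with calcein AM substrate, tested up to 100.0 µM. Read as percentage inhibition of control.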

[13] = target: T2, Human immunodeficiency virus type 1 integrase (Human immunodeficiency virus 1, UniProt Q7ZJM1); test: Inhibition of HIV1 integrase strand transfer activity using 5'[digoxigenin]-GACCCTTTTAGTCAGTGTGGAAAATCTCTAGCA-3' as substrate incubated for 1 hr by ELISA
T2 sequence (Q7ZJM1 whole entry): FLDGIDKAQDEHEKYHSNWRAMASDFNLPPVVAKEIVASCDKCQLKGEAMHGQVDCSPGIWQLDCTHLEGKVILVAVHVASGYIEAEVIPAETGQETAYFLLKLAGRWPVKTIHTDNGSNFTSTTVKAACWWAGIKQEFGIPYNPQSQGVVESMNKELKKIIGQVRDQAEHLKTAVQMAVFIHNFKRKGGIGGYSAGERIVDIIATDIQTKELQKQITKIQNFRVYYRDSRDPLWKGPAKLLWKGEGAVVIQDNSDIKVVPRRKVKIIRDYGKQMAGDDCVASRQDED
Summary of the method: (§2)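 ELISA with a 3'-biotin oligo and a 5'-digoxigenin partner oligo. Overall assay uses the full complementary oligo; strand transfer uses a precleaved oligo lacking the 3'-GT. Integrase at 160 nM final, annealed oligos 7 nM, in 10 mM MgCl2, 5 mM DTT, 20 mM HEPES pH 7.5, 0.5% PEG, 15% DMSO. Run 1 h at 37 °C, products denatured with NaOH, detected on avidin plates.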

[14] = Apparent permeability coefficient in human Caco2 cells at pH 6.5/7.4 at 10 uM; format: ADME, cell-based; conditions: Caco-2, pH 6.5
Summary of the method: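 A-to-B permeability measured in Caco-2 monolayers at pH 6.5/7.4, reported as Papp. Standard contract assay.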

[15] = Therapeutic index, ratio of CC50 for human MT4 cells to EC50 for HIV1 3B infected in human MT4 cells; format: cell-based; conditions: read-out: Ratio CC50/EC50
Summary of the method: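 Ratio of CC50 to EC50. Both were determined in parallel by MTT in MT-4 cells, with the EC50 measured against HIV-1 IIIB cytopathic effect.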

[16] = target: T2, Human immunodeficiency virus type 1 integrase; test: Inhibition of HIV1 integrase using 3'-biotin-labelled and 5'-digoxigenin-labelled oligonucleotide substrate incubated for 1 hr by ELISA; summary of the method: as §2
[17] = target: T1, hERG (KCNH2); test: in vitro; conditions: CHO-K1 cells expressing human ERG; remark: listed apart in the source
[18] = Plasma protein binding in human assessed as drug recovery at 10 uM incubated for 4 hrs by equilibrium dialysis method; format: ADME, cell-free; conditions: read-out: Drug recovery
Summary of the method: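 Human plasma protein binding, given as percent bound and percent recovery, in a standard contract assay.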

[19] = test system: Human immunodeficiency virus 1; test: Selectivity ratio of EC50 for raltegravir resistant HIV1 harboring integrase Q148H mutant infected in human MT4 cells to EC50 for wild type HIV1 3B infected in human MT4 cells; format: functional
Summary of the method: (§3)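 MT-4/MTT cytopathic-effect assay in human MT-4 lymphocytes. Cells were infected with 100–300 CCID50 of each virus stock in the presence of 5-fold serial drug dilutions. The HIV-1 IIIB wild-type stock was titrated on MT-4 cells. Viability was read spectrophotometrically as formazan from MTT reduction. EC50 is the concentration giving 50% protection against CPE for each strain. Fold-change is mutant-strain EC50 relative to wild-type EC50.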

[20] = test system: Human immunodeficiency virus 1; test: Selectivity ratio of EC50 for raltegravir resistant HIV1 harboring integrase N155H mutant infected in human MT4 cells to EC50 for wild type HIV1 3B infected in human MT4 cells; format: functional; summary of the method: as §3

SMILES: CCCCCCNC(=O)C1C(=O)N(O)C(=O)c2ccccc21 (stereo not given)
- Ratio EC50 [1]: 1
- cytotoxicity at 72 h, 1 µM [2]: -7%
- Activity [3]: 0.1%
- inhibition at 40 min, 10 µM [4]: 25.3%
- cytotoxicity at 72 h, 100 µM [5]: 26.8%
- inhibition at 5 min, 10 µM [6]: 19.4%
- logD [7]: 1.26
- cytotoxicity at 72 h, 100 µM [8]: 33.9%
- Activity [9]: 32.3%
- cytotoxicity at 72 h, 30 µM [10]: 12.1%
- Activity [11]: -1.5%
- inhibition [12]: 5.3%
- IC50 [13]: 195 nM
- Papp at 10 µM [14]: 24.6 ×10⁻⁶ cm/s
- selectivity ratio [15]: 21.2
- IC50 [16]: 85 nM
- inhibition at 5 min, 0.1 µM [17]: 5.8%
- recovery at 4 h, 10 µM [18]: 93.2%
- Ratio EC50 [19]: 1
- Ratio EC50 [20]: 1

From ChEMBL document CHEMBL3804820, “2-hydroxyisoquinoline-1,3(2H,4H)-diones (HIDs) as human immunodeficiency virus type 1 integrase inhibitors: Influence of the alkylcarboxamide substitution of position 4” (Eur J Med Chem, 2016)
